Screening results deposited in PubChem BioAssay by Johns Hopkins Ion Channel Center.
MrgX1 agonist = agonists of human MrgX1 receptor. Q96LB2. MrgX1-HEK293 cells, Fluo-4 calcium fluorescence, agonist mode; hits give high values. B-score at 10 µM. hit rate 0.44% among 310,000. AID 588627;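 active = calcium response B-score plate-corrected fluorescence ratio at least 3 library SD, with starting fluorescence B-score inside 5 SD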
Target sequence (Q96LB2 whole entry, looked up): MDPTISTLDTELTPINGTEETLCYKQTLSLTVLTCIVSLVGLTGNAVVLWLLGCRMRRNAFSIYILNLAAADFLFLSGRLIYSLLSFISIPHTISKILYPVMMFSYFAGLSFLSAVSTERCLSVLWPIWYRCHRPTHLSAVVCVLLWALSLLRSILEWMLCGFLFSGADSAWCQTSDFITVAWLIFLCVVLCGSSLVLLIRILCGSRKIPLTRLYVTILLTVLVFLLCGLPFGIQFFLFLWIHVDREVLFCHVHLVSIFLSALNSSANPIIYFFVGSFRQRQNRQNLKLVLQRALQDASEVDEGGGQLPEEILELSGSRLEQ
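Test system: Stable human MrgX1 HEK293 cell line | Schedule: Overnight plating before 1 h dye loading | Read-out basis: Baseline-normalised fluorescence change ratio, B-scored | Detection: Kinetic calcium dye fluorescence, Fluo-4 NW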
RGS4 pot = RGS4 potentiation or activation. HEK293 M3R/inducible RGS4, carbachol calcium flux Fluo4; hits give low values. B-score at 10 µM. hit rate 0.92% among 310,000;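 active = B-score of the integrated calcium signal more than 4 SD below the library mean, with starting fluorescence not abnormally high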;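 also: negative B-score means reduced calcium response which marks RGS4 activation or potentiation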
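Detection: kinetic calcium fluorescence imaging with Fluo4-AM dye, 2 µM / Material: HEK293 cells with stable M3R and inducible RGS4 / Schedule: recording 10 s baseline at 1 Hz, 100 s post-agonist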
MrgX1 PAM = human MrgX1 positive allosteric modulation, primary screen; Q96LB2; MrgX1-HEK293, Fluo-4 calcium flux, FDSS; hits give high values; B-score at 10 µM; hit rate 0.63% among 310,000; AID 588675;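 active = plate-corrected calcium response at least 3 library SD above typical, normal starting fluorescence, not activating the receptor alone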;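 also: compound read alongside a low EC10 to EC30 dose of BAM8-22 agonist; peak minus trough fluorescence over baseline measured at the second addition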
RGS4 inh = inhibitors of human RGS4 | P49798 | HEK293 M3R/RGS4 inducible, Fluo-4 calcium flux; hits give high values; triggered by carbachol at its EC20 | B-score at 10 µM | hit rate 0.45% among 310,000;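 active = B-score, a plate-corrected calcium signal, over three deviations above library mean, with baseline fluorescence within five deviations of library mean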;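 also: RGS4 expression induced by doxycycline in cells with stable M3 receptor; B-score is computed from the integrated fluorescence ratio over baseline after carbachol; higher B-score means a larger calcium signal and so more RGS4 inhibition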
Target sequence (P49798 whole entry, looked up): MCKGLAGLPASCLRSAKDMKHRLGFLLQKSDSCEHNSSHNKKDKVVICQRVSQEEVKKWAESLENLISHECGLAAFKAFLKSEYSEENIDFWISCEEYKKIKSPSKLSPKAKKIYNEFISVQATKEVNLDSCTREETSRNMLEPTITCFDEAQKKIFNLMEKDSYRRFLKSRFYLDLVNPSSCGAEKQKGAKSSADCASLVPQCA
MrgX1 antag = antagonists of human MrgX1 receptor. Q96LB2. MRGX1-HEK293 calcium flux, Fluo-4, BAM8-22 antagonism; hits give low values. B-score at 10 µM. hit rate 1.3% among 310,000. AID 588676;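 active = calcium-response B-score plate-corrected more than 3 library SD below zero, starting fluorescence within 5 deviations, no agonist response on first addition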;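 also: peak minus trough fluorescence over baseline after final BAM8-22 challenge near maximal dose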
RGS4 act valid = confirmation of RGS4 activators; shares compounds with RGS4 pot; HEK293 M3R/RGS4 inducible, carbachol calcium flux Fluo4; inhibition, % at 10 µM; hit rate 89% among 1,100; AID 602282;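 active = inhibition above 3 SD of the buffer control wells, cut at about 41% in these data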;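 also: signal is the integrated peak-minus-minimum Fluo4 fluorescence over baseline ratio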
RGS4 act ctr = activity in cells without induced RGS4 expression; shares compounds with RGS4 pot; hit rate 82% among 1,100; inhibition, % at 10 µM; HEK293 M3R non-induced RGS4, Fluo4 calcium flux; after carbachol challenge at its EC90;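 active = inhibition exceeding 3 SD of buffer-only control wells, cut at about 26% in these data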;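 also: percent drop in integrated peak-minus-baseline over baseline Fluo4 ratio after carbachol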
Active calls of the source: *; i = inactive; . = no result given; ! = not confirmed by another sample. Only some compounds are listed: those with a hit (about 3.5% of all), similar ones and a draw of the others.

SMILES	MrgX1 agonist	RGS4 pot	MrgX1 PAM	RGS4 inh	MrgX1 antag	RGS4 act valid	RGS4 act ctr
O=C1c2oc3ccccc3c(=O)c2C(c2cccc(O)c2)N1CCCN1CCOCC1 (configuration not stated)	i	-8.9*	i	i	i	85*	37*
Cc1cccc(NC(=O)NNC(=O)c2sccc2-n2cccc2)c1	i	i	i	i	i	.	.
CCNC(=S)NNc1nc(N2CCCCC2)nc(N2CCOCC2)n1	i	i	i	i	i	.	.
CC(=O)NC(Cc1ccc(F)cc1)C(=O)NC1CCN(C(=O)Nc2ccccc2C)CC1 (configuration not stated)	i	i	i	i	i	.	.
COc1ccccc1-c1coc2cc(OC(=O)N3CCOCC3)ccc2c1=O	i	i	i	i	i	.	.
Cc1cccc(NC(=O)CSc2nc3ccccc3nc2N2CCCC2)c1C	i	i	i	i	i	.	.
CCN(CC)CCC#CC1(O)c2ccccc2-c2ccccc21	i	i	i	i	i	.	.
COc1ccc(C(CNC(=O)c2ccc(Cl)c(NC(=O)c3cccs3)c2)N2CCCC2)cc1 (configuration not stated)	i	-12*	i	i	i	89*	52*
c1ccc(COc2ccc(OCCN3CCCC3)cc2)cc1	i	i	i	i	i	.	.
CC(=O)Nc1cccc(NC(=O)c2cc(-c3cccnc3)nc3ccc(Cl)cc23)c1	i	-8.6*	i	i	i	46*	0
CCc1[nH]nc2c1C1(C(=O)N(Cc3ccccc3)c3ccccc31)C(C#N)=C(N)O2 (configuration not stated)	i	i	i	i	i	.	.
Cc1cc(N2CCCCC2)n2ncc(-c3ccccc3)c2n1	i	-8.1*	i	i	i	94*	87*
CCN(CC)CCN(Cc1cc2cc3c(cc2[nH]c1=O)OCO3)C(=S)NCC(C)C	i	i	i	i	i	.	.
O=C(Nc1ccc(Cl)cc1)N(C1=NCCC1)c1ccc(OC(F)F)cc1	i	-10*	i	i	i	92*	92*
O=C(CSc1nc(-c2ccccc2Cl)ns1)c1ccc(Cl)cc1	i	-8.2*	i	i	i	77*	41*
COC(=O)[C@@]1(Cc2ccc(F)cc2)[C@H]2c3cc(C(=O)N(C)C)n(Cc4ccc(OC)c(OC)c4)c3C[C@H]2CN1C(=O)c1ccccc1	i	i	i	i	i	.	.
O=C(NC1CCN(Cc2ccccc2)CC1)C1COc2ccccc2O1 (configuration not stated)	i	-8.5*	i	i	i	92*	87*
CCN1CCN(c2ncnc3scc(-c4ccc(C)c(C)c4)c23)CC1	i	-9.2*	i	i	i	92*	87*
CN(C)c1ccc(-c2nc3ccccc3c(=O)[nH]2)cc1	i	i	i	i	i	.	.
Cc1cccc2c1Sc1ccc(Cl)cc1CC2N1CCNCC1 (configuration not stated)	i	-7.6*	i	i	i	93*	96*
CCOc1cccc(C(=O)NC(=S)Nc2ccc(N3CCN(CC)CC3)cc2)c1	i	-11*	i	i	i	92*	87*
C=CCNc1nc(N2CCCCC2)c(C#N)c2c1CN(Cc1ccccc1)CC2	i	-8.9*	i	i	i	94*	81*
CCOc1ccc(S(=O)(=O)N2CCC(C(=O)NC3CC3)CC2)cc1C	i	i	i	i	i	.	.
Cc1ccc(Cc2c(C)nc3nc(SCC(=O)NCCCN4CCCC4)nn3c2C)cc1	i	-9.6*	i	i	i	41*	0
O=C(c1ccc2c(Cl)c3c(nc2c1)CCCC3)N1CCN(c2ccc(F)cc2)CC1	i	-9.2*	i	i	i	92*	86*
SMILES	MrgX1 agonist	RGS4 pot	MrgX1 PAM	RGS4 inh	MrgX1 antag	RGS4 act valid	RGS4 act ctr
CN1CCCC(C#CC(O)(c2ccccc2)c2ccccc2)C1 (configuration not stated)	i	-11*	i	i	i	94*	92*
CCN1CCN(Cc2cccc(Oc3ccc(Cl)cc3)c2)CC1	i	-9.4*	i	i	i	92*	61*
Cc1cc(NC(=O)CSc2cn(CCNC(=O)c3ccc(F)cc3)c3ccccc23)no1	i	-7.7*	i	i	i	69*	33*
CN(C)Cc1ccccc1CCc1ccccc1	i	-8.3*	i	i	i	78*	42*
OC(CCN1CCCCC1)(c1ccccc1)C1CCCCC1 (configuration not stated)	i	i	i	i	i	.	.
CC1CCCN(C(=O)COC(=O)c2cc(-c3cccs3)nn2-c2ccccc2)C1 (configuration not stated)	i	-10*	i	i	i	92*	70*
C=CCn1c(=NC(=O)c2cccc(N3C(=O)CCC3=O)c2)sc2cccc(OC)c21	i	-10*	i	i	i	92*	73*
Cc1ccc(S(=O)(=O)N2CCC(C(=O)OCC(=O)N3CCCC(C)C3)CC2)cc1C (configuration not stated)	i	i	i	i	i	.	.
CCN(Cc1ccccc1)C(=O)Cn1cnc2c1c(=O)n(C)c(=O)n2C	i	i	i	i	i	.	.
Cc1ccc(C(=O)NCC(=O)O)o1	i	i	i	i	i	.	.
Cc1ccc(Sc2ccc(N)cc2C#N)cc1	i	-8.8*	i	i	i	83*	42*
CCCN1CCN(CCCNC(=O)c2ccc3c(Cl)c4c(nc3c2)CCCC4)CC1	i	-8.1*	i	i	i	94*	62*
CCC1Oc2ccccc2C(=O)N(CC(=O)c2ccc3c(c2)OCCO3)C1=O (configuration not stated)	i	-8.1*	i	i	i	72*	84*
Cc1cc([N+](=O)[O-])ccc1NC(=O)CCC(=O)N1CCCC1	i	i	i	i	i	.	.
CCOC(=O)C1(CC2CCCCO2)CCN(S(=O)(=O)c2ccsc2)CC1 (configuration not stated)	i	i	i	i	i	.	.
COc1ccc2[nH]c(C(=O)N3CCC(Cc4ccccc4)CC3)cc2c1	i	i	i	i	i	.	.
C=CCNC(=O)c1ccc2nc(-c3ccccc3)c(-c3ccccc3)nc2c1	i	-8.9*	i	i	i	77*	44*
